Experimental findings from ChEMBL document CHEMBL3797202, “Novel Oxindole Sulfonamides and Sulfamides: EPZ031686, the First Orally Bioavailable Small Molecule SMYD3 Inhibitor” (ACS Med Chem Lett, 2016) are described below.

Series [1] concerns the target T1, Histone-lysine N-methyltransferase SMYD3 (Homo sapiens, UniProt Q9H7B4).
T1 sequence (Q9H7B4 whole entry): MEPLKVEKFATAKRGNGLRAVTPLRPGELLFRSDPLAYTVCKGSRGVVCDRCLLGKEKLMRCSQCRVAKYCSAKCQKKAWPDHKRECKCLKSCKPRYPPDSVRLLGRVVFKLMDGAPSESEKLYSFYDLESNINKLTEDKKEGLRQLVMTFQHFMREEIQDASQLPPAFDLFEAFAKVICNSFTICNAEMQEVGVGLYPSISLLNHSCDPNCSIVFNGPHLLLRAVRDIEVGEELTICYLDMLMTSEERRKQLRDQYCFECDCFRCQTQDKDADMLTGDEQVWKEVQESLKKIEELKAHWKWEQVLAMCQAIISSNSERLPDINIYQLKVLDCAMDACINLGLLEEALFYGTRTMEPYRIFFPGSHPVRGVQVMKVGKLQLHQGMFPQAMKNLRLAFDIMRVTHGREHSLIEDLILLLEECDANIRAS
In words: Inhibition of full length N-terminal His-tagged SMYD3 (1 to 428 residues) (unknown origin) expressed in Escherichia coli using N-terminal GST-tagged MEKK2 as substrate preincubated for 30 mins followed by substrate addition by scintillation proximity assay in presence of [3H]SAM. Background: In a scintillation proximity assay essentially only radioactivity close to the scintillant gives light.

In series [2] the target is T1, Histone-lysine N-methyltransferase SMYD3. In words: Non-competitive inhibition of full length N-terminal His-tagged SMYD3 (1 to 428 residues) (unknown origin) expressed in Escherichia coli using varying N-terminal GST-tagged MEKK2 substrate and fixed SAM levels preincubated for 30 mins followed by substrate addition by filter plate assay.
Series [3] shares this target. In words: Non-competitive inhibition of full length N-terminal His-tagged SMYD3 (1 to 428 residues) (unknown origin) expressed in Escherichia coli using fixed N-terminal GST-tagged MEKK2 substrate and varying SAM levels preincubated for 30 mins followed by substrate addition by filter plate assay.
A short description of series [4]: Efflux ratio of apparent permeability in human Caco2 cells at 10 uM incubated for 120 mins by LC-MS/MS analysis. The class given is ADME, cell-based. The following applies: Caco-2. The gist of the method:
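Permeability in Caco-2 cells, measured apical-to-basolateral as P_app (×10⁻⁶ cm/s). An efflux ratio is reported as the index of active efflux. This is part of an in vitro ADME screen run before mouse PK studies.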
For orientation: Passage across Caco-2 layers is used to estimate intestinal permeability.

A short description of series [5]: Clearance in CD1 mouse at 1 mg/kg, iv as bolus dose measured up to 24 hrs by LC-MS/MS analysis. In kind it is ADME, organism-based. The following applies: in vivo. In a few lines:
(§1)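 Male CD-1 mice received a single bolus: 1 mg/kg i.v., or 5 or 50 mg/kg p.o. Values are mean ± SD, n = 3. […] Bioavailability was determined separately for each oral dose.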

A short description of series [6]: Renal clearance in CD1 mouse at 1 mg/kg, iv as bolus dose measured up to 24 hrs by LC-MS/MS analysis. The class given is ADME, organism-based, Kidney. As to conditions: in vivo. In a few lines: as §1
A short description of series [7]: Volume of distribution at steady state in CD1 mouse at 1 mg/kg, iv as bolus dose measured up to 24 hrs by LC-MS/MS analysis. As to conditions: in vivo, read-out: Vdss. In kind it is ADME, organism-based. The gist of the method: as §1
A short description of series [8]: Terminal half life in CD1 mouse at 1 mg/kg, iv as bolus dose by LC-MS/MS analysis. The class given is ADME, organism-based. As to conditions: in vivo, read-out: beta t1/2 (converted). The gist of the method: as §1
A short description of series [9]: AUC (0 to last) in CD1 mouse at 1 mg/kg, iv as bolus dose measured up to 24 hrs by LC-MS/MS analysis. The class given is ADME, organism-based. On the set-up: dose 1 mg/kg, time 0 - last, route intravenous. As to conditions: in vivo. The gist of the method:
as §1

A short description of series [10]: AUC (0 to infinity) in CD1 mouse at 1 mg/kg, iv as bolus dose measured up to 24 hrs by LC-MS/MS analysis. The class given is ADME, organism-based. On the set-up: dose 1 mg/kg, route intravenous, time infinity. The following applies: in vivo. In a few lines: as §1
The nature of series [11]: Terminal half life in CD1 mouse at 5 mg/kg, administered through oral gavage by LC-MS/MS analysis. In kind it is ADME, organism-based. The following applies: in vivo, read-out: beta t1/2 (converted). The gist of the method: as §1
Series [12] is described as follows: Tmax in CD1 mouse at 5 mg/kg, administered through oral gavage by LC-MS/MS analysis. The class given is ADME, organism-based. As to conditions: in vivo. The gist of the method:
as §1

Series [13] is described as follows: Cmax in CD1 mouse at 5 mg/kg, administered through oral gavage measured up to 24 hrs by LC-MS/MS analysis. In kind it is ADME, organism-based. On the set-up: dose 5 mg/kg, route oral. The following applies: in vivo. The gist of the method: as §1
Series [14] is described as follows: AUC (0 to last) in CD1 mouse at 5 mg/kg, administered through oral gavage measured up to 24 hrs by LC-MS/MS analysis. The class given is ADME, organism-based. As to conditions: in vivo. On the set-up: dose 5 mg/kg, route oral, time 0 - last. In a few lines: as §1
A short description of series [15]: AUC (0 to infinity) in CD1 mouse at 5 mg/kg, administered through oral gavage measured up to 24 hrs by LC-MS/MS analysis. More on the design: dose 5 mg/kg, time infinity, route oral. As to conditions: in vivo. The class given is ADME, organism-based. The gist of the method:
as §1

Series [16] can be described thus: Oral bioavailability in CD1 mouse at 5 mg/kg measured up to 24 hrs by LC-MS/MS analysis. As to conditions: in vivo. In kind it is ADME, organism-based. In a few lines: as §1
Series [17] can be described thus: Terminal half life in CD1 mouse at 50 mg/kg, administered through oral gavage by LC-MS/MS analysis. The class given is ADME, organism-based. As to conditions: in vivo, read-out: beta t1/2 (converted). The gist of the method:
as §1

Series [18] can be described thus: Tmax in CD1 mouse at 50 mg/kg, administered through oral gavage by LC-MS/MS analysis. The class given is ADME, organism-based. The following applies: in vivo. The gist of the method: as §1
Series [19] in a line: Cmax in CD1 mouse at 50 mg/kg, administered through oral gavage measured up to 24 hrs by LC-MS/MS analysis. In kind it is ADME, organism-based. The following applies: in vivo. On the set-up: dose 50 mg/kg, route oral. In a few lines:
as §1

Series [20] can be described thus: AUC (0 to last) in CD1 mouse at 50 mg/kg, administered through oral gavage measured up to 24 hrs by LC-MS/MS analysis. The class given is ADME, organism-based. More on the design: dose 50 mg/kg, route oral, time 0 - last. As to conditions: in vivo. The gist of the method:
as §1

Series [21] is described as follows: AUC (0 to infinity) in CD1 mouse at 50 mg/kg, administered through oral gavage measured up to 24 hrs by LC-MS/MS analysis. In kind it is ADME, organism-based. On the set-up: dose 50 mg/kg, time infinity, route oral. As to conditions: in vivo. The gist of the method:
as §1

Series [22] can be described thus: Oral bioavailability in CD1 mouse at 50 mg/kg measured up to 24 hrs by LC-MS/MS analysis. In kind it is ADME, organism-based. As to conditions: in vivo. In a few lines:
as §1

A short description of series [23]: Drug excretion in CD1 mouse urine at 1 mg/kg, iv as bolus dose after 24 hrs by LC-MS/MS analysis. The class given is ADME, organism-based. As to conditions: read-out: Drug excretion. In a few lines:
as §1

Usually IC50 stands for the concentration at which inhibition is half-maximal. By Ki is commonly meant a measure of affinity in units of concentration, obtained from inhibition or displacement. The efflux ratio is the permeability from basolateral to apical divided by that in the opposite direction, in the common usage. The term clearance denotes a measure of how efficiently the substance is removed, as volume per time. Read a high clearance as efficient removal. Usually AUC(0-t) stands for exposure summed from dosing to a finite time, without extrapolation to infinity. A higher AUC(0-t) goes with more exposure. What is called AUC(0-inf) is total exposure, with the tail of the curve extrapolated. A higher AUC(0-inf) goes with high exposure. What is called Tmax is the time at which the peak concentration occurs. In general, Cmax refers to the highest concentration seen after dosing. Usually bioavailability stands for dose-corrected exposure relative to a reference, in per cent. A low value points to poor availability. On to `O=C1Cc2cc(C(=O)N[C@H]3C[C@H]4CC[C@@H](C3)N4S(=O)(=O)CC3CCN(CCCC(F)(F)F)CC3)c(Cl)cc2N1`, for which, in series [1], the 50% inhibitory concentration (IC50) was 3 nM. Besides, the inhibition constant Ki in series [2] was determined as 1.1 nM; in series [3], 1.2 nM. Besides, in [4], the efflux ratio at 2 h, 10 µM was 41. Further, in series [5], the clearance amounted to 27 mL/min/kg. Moreover, in series [6], the CL renal at 24 h was determined as 5.3 mL/min/kg. Further, in series [7], the Vd is 2.3 L/kg. In addition, the results for the half-life in series [8], in [11] and in series [17] were 1.7 h, 2.7 h and 2.2 h, respectively. Further, the AUC(0-t) at 24 h in series [9] is 603 ng·h/mL; in series [14] it was 1280 ng·h/mL; in [20] it was 21200 ng·h/mL. The AUC(0-inf) was found to be 616 ng·h/mL in series [10], 1480 ng·h/mL in series [15] and 21200 ng·h/mL in series [21]. The Tmax in [12] came to 0.89 h; in series [18], 1.3 h. Further, the Cmax came out at 345 ng/mL in series [13] and 4690 ng/mL in series [19]. Further, the bioavailability in [16] amounted to 48%; in series [22] it was 69%. Also, the dose excreted at 24 h in series [23] turned out to be 20%.
